Test results published in ChEMBL document CHEMBL4342512, “Discovery of [1,2,4]Triazolo[1,5-a]pyridine Derivatives as Potent and Orally Bioavailable RORγt Inverse Agonists” (ACS Med Chem Lett, 2020).
Values after ≈ are worked out from the molar mass of the structure shown.

Tests used:
[1] = Bioavailability in mouse at 2 umol/kg, po and 1 umol/kg, iv administered using cassette dosing; assay type: ADME, organism-based; conditions: in vivo
Method in brief: (§1)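 Mouse PK by cassette dosing. The combined compounds were given orally at 2 μmol/kg and intravenously at 1 μmol/kg. PK parameters were derived from the plasma profiles.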

[2] = Metabolic stability in human liver microsomes assessed as intrinsic clearance; assay type: ADME, Microsome
[3] = Unbound clearance in mouse at 2 umol/kg, po and 1 umol/kg, iv administered using cassette dosing; assay type: ADME, organism-based; conditions: in vivo; method in brief: as §1
[4] = Protein binding in human plasma; assay type: ADME, cell-free; conditions: read-out: PPB (converted)
Method in brief: (§2)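 Plasma protein binding was determined in human or mouse plasma.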

[5] = Apparent permeability across apical to basolateral side in human Caco2 cells; assay type: ADME, cell-based; conditions: Caco-2
Method in brief: (§3)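 Bidirectional permeability was measured in the apical-to-basolateral and basolateral-to-apical directions.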

[6] = Clearance in mouse at 2 umol/kg, po and 1 umol/kg, iv administered using cassette dosing; assay type: ADME, organism-based; conditions: in vivo; method in brief: as §1
[7] = Solubility of compound in aqueous medium at pH 6.8; assay type: physicochemical
Method in brief: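 Solubility was measured in the second fluid of the Japanese Pharmacopoeia Disintegration Test (pH 6.8).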

[8] = Half life in mouse at 1 umol/kg, iv administered using cassette dosing; assay type: ADME, organism-based; conditions: in vivo; method in brief: as §1
[9] = Protein binding in mouse plasma; assay type: ADME, cell-free; conditions: read-out: PPB (converted); method in brief: as §2
[10] = Apparent permeability across basolateral to apical side in human Caco2 cells; assay type: ADME, cell-based; conditions: Caco-2; method in brief: as §3
[11] = Half life in mouse at 2 umol/kg, po administered using cassette dosing; assay type: ADME, organism-based; conditions: in vivo; method in brief: as §1
[12] = Volume of distribution at steady state in mouse at 2 umol/kg, po and 1 umol/kg, iv administered using cassette dosing; assay type: ADME, organism-based; conditions: in vivo, read-out: Vdss; method in brief: as §1
[13] = AUC in mouse at 2 umol/kg, po administered using cassette dosing; assay type: ADME, organism-based; conditions: in vivo; method in brief: as §1
[14] = Metabolic stability in mouse liver microsomes assessed as intrinsic clearance; assay type: ADME, Microsome
[15] = Drug metabolism in human hepatocytes assessed as cyclopentyl derived oxidative adduct formation by mass spectrometry; assay type: ADME, cell-based, Hepatocyte
[16] = Drug metabolism in human hepatocytes assessed as central triazolo-pyridine core derived metabolic soft spot formation by mass spectrometry; assay type: ADME, cell-based, Hepatocyte

Work on `Cc1ccc(C(=O)Nc2cn3ncnc3c(O[C@H]3CCN(C(=O)CC(C(F)(F)F)C(F)(F)F)[C@@H](C)C3)c2C)cn1` yielded a bioavailability [1] of 120%, a CLH [2] of 10 µL/min/mg and a CL free [3] of 18.3 mL/min/kg. For the same molecule, the fraction unbound [4] was 0.082, the Papp A→B [5] was 31 ×10⁻⁶ cm/s and the clearance [6] was 2.5 mL/min/kg. It also gave a solubility [7] of 170 µM (≈ 97.3 µg/mL), a half-life [8] of 3.9 h and a fraction unbound [9] of 0.135. The Papp B→A [10] was 51 ×10⁻⁶ cm/s, the half-life [11] was 3.6 h and the Vd [12] was 0.8 L/kg. The AUC [13] was 15 µM·h and the CLH [14] was 30 µL/min/mg.

`Cc1ccc(C(=O)Nc2cn3ncnc3c(CN3CCN(C(=O)C(C)C)[C@@H](C)C3)c2C)cn1` showed a CLH [2] of 240 µL/min/mg.

`Cc1ccc(C(=O)Nc2cn3ncnc3c(CN3CCN(C(=O)CC(C(F)(F)F)C(F)(F)F)[C@@H](C)C3)c2C)cn1` gave a bioavailability [1] of 110%, a CLH [2] of less than 10 µL/min/mg and a CL free [3] of 75 mL/min/kg. For the same molecule, the fraction unbound [4] was 0.139, the Papp A→B [5] was 9.6 ×10⁻⁶ cm/s and the clearance [6] was 18.3 mL/min/kg. The solubility [7] was 200 µM (≈ 114 µg/mL), the half-life [8] was 1 h and the fraction unbound [9] was 0.233. For the same molecule, the Papp B→A [10] was 36 ×10⁻⁶ cm/s, the half-life [11] was 1.1 h and the Vd [12] was 1.1 L/kg. The AUC [13] was 2.3 µM·h and the CLH [14] was less than 10 µL/min/mg.

With `Cc1ccc(C(=O)Nc2cn3ncnc3c(CN3CCN(C(=O)CC(C)C)[C@@H](C)C3)c2C)cn1` the CLH [2] was 20 µL/min/mg.

Work on `Cc1ccc(C(=O)Nc2cn3ncnc3c(CN3CCN(C(=O)CCC(F)(F)F)[C@@H](C)C3)c2C)cn1` yielded a CLH [2] of less than 10 µL/min/mg.

Work on `Cc1ccc(C(=O)Nc2cn3ncnc3c(O[C@@H]3CCN(C(=O)CC(C(F)(F)F)C(F)(F)F)[C@@H](C)C3)c2C)cn1` yielded a CLH [2] of 28 µL/min/mg.

With `Cc1ccc(C(=O)Nc2cc(F)cc(CN3CCN(C(=O)C4CCCC4)[C@@H](C)C3)c2C)cn1` the bioavailability [1] was 48%, the CLH [2] was 88 µL/min/mg and the CL free [3] was 767 mL/min/kg. The fraction unbound [4] was 0.003, the Papp A→B [5] was 40 ×10⁻⁶ cm/s and the clearance [6] was 33.3 mL/min/kg. For the same molecule, the solubility [7] was 71 µM (≈ 32.1 µg/mL), the half-life [8] was 0.7 h and the fraction unbound [9] was 0.043. For the same molecule, the Papp B→A [10] was 55 ×10⁻⁶ cm/s, the half-life [11] was 0.7 h and the Vd [12] was 1.6 L/kg. The AUC [13] was 0.49 µM·h and the CLH [14] was 110 µL/min/mg.

Work on `Cc1ccc(C(=O)Nc2cc3nncn3c(CN3CCN(C(=O)C4CCCC4)[C@@H](C)C3)c2C)cn1` yielded a CLH [2] of 59 µL/min/mg.

For `Cc1ccc(C(=O)Nc2cn3ncnc3c(CN3CCN(C(=O)C4CCC(F)(F)C4)[C@@H](C)C3)c2C)cn1` (stereo partly specified), the CLH [2] was less than 10 µL/min/mg.

With `Cc1ccc(C(=O)Nc2cn3ncnc3c(CN3CCN(C(=O)C4CCCC4)[C@@H](C)C3)c2C)cn1` the bioavailability [1] was 47%, the CLH [2] was 32 µL/min/mg and the CL free [3] was 88.3 mL/min/kg. For the same molecule, the fraction unbound [4] was 0.227, the Drug metabolism [15] was “Metabolite_Detected” and the Papp A→B [5] was 2.5 ×10⁻⁶ cm/s. The Drug metabolism [16] was “Metabolite_Notdetected”, the clearance [6] was 18.3 mL/min/kg and the solubility [7] was 190 µM (≈ 90.4 µg/mL). It also gave a half-life [8] of 1.4 h, a fraction unbound [9] of 0.212 and a Papp B→A [10] of 46 ×10⁻⁶ cm/s. It also gave a half-life [11] of 1.2 h, a Vd [12] of 0.77 L/kg and an AUC [13] of 0.84 µM·h. For the same molecule, the CLH [14] was 11 µL/min/mg.

With `Cc1ccc(C(=O)Nc2cn3ncnc3c(CN3CCN(C(=O)C4CCOCC4)[C@@H](C)C3)c2C)cn1` the CLH [2] was less than 10 µL/min/mg.

`Cc1ccc(C(=O)Nc2cn3ncnc3c(CN3CCN(C(=O)c4ccccc4)[C@@H](C)C3)c2C)cn1` gave a CLH [2] of 21 µL/min/mg.
